Measured values: ChEMBL document CHEMBL4376884, “Toward a Rational Design of Polyamine-Based Zinc-Chelating Agents for Cancer Therapies” (J Med Chem, 2020)
Calls of active or inactive are those of the source. No cut-off for these calls is given here.

What was measured:
PC-3 [1] = assay: Antiproliferative activity against human PC3 cells assessed as reduction in cell viability at 10 uM incubated for 48 hrs by cell titer-glo assay; format: functional, cell-based
In short: (§1)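 Cells plated and treated 24 h later with 10 µM compound for 48 h; viable cells quantified by CellTiter-Glo ATP luminescence. Expressed as percentage of viable cells relative to untreated; mean ± SD of three independent experiments, each in triplicate.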

PC-3 [2] = assay: Induction of apoptosis in human PC3 cells assessed as late apoptotic cells at 10 uM incubated for 72 hrs by annexin V-FITC and propidium iodide staining based flow cytometry analysis (reference value: 0.52 %); format: functional
LN-229 [3] = assay: Metal chelating activity in human LN229 cells assessed as decrease in intracellular concentration of labile zinc ions by measuring reduction in zinquin-Zn2+ complex formation incubated for 12 hrs followed by incubation with fluorophore-zinquin for 30 mins by spectrofluorometric analysis; format: cell-based
In short: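 LN229 cells were treated 12 h, trypsinized, pelleted and checked by Trypan Blue. Then 6x10⁶ cells in 1 mL PBS were loaded with Zinquin 25 μM for 30 min at 37 °C in the dark. Fluorescence was read at ex 370/em 475 nm with a 400–600 nm scan, normalized to cell number, untreated set to 100; four independent experiments.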

LN-229 [4] = assay: Induction of apoptosis in human LN229 cells at 10 uM incubated for 24 to 48 hrs by annexin V-FITC and propidium iodide staining based flow cytometric analysis; format: functional, cell-based
LN-229 [5] = assay: Induction of cell morphological changes in human LN229 cells assessed as loss of cell adherence at 10 uM incubated for 24 to 48 hrs by phase contrast microscopy; format: functional, cell-based
In short: (§2)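 LN229 and PC3 cells exposed to 10 µM compound for the indicated time-points, then imaged live by phase-contrast microscopy for morphology.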

Homo sapiens [6] = species: Homo sapiens; assay: Antiproliferative activity against human UPN2 cells assessed as reduction in cell viability at 10 uM incubated for 48 hrs by cell titer-glo assay; format: functional, cell-based; in short: as §1
LN-229 [7] = assay: Antiproliferative activity against human LN229 cells assessed as reduction in cell viability at 10 uM incubated for 48 hrs in presence of Zn2+ ion by MTT assay; format: functional, cell-based
In short: (§3)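 LN229 and PC3 cells plated, then 24 h later given 10 µM compound with or without 15 µM ZnCl2, CuCl2, FeCl2 or FeCl3 for 48 h. Medium replaced, MTT (12 mM solution) added for 4 h, formazan dissolved in DMSO, absorbance read at 540 nm. Percent viable versus untreated; mean ± SD of three experiments in triplicate.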

LN-229 [8] = assay: Antiproliferative activity against human LN229 cells assessed as reduction in cell viability at 10 uM incubated for 48 hrs in presence of Fe3+ ion by MTT assay; format: functional, cell-based; in short: as §3
LN-229 [9] = assay: Induction of cellular senescence in human LN229 cells assessed as cells with irregular shape at 10 uM incubated for 24 hrs by phase contrast microscopy; format: functional, cell-based
In short: (§4)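 LN229 and PC3 cells, 12×10^4 per well in 6-well plates, treated with 10 µM compound for 24 h. Senescence-associated β-gal staining: fixed in 2% formaldehyde/0.2% glutaraldehyde for 10 min at RT, stained with 1 mg/mL X-gal at 37 °C for 24 h without CO2. Blue cells counted in at least 10 fields at 10x and given as percent of total; four independent experiments. Morphology viewed by phase contrast at ×100.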

Homo sapiens [10] = species: Homo sapiens; assay: Antiproliferative activity against human SP53 cells assessed as reduction in cell viability at 10 uM incubated for 48 hrs by cell titer-glo assay; format: functional, cell-based; in short: as §1
LN-229 [11] = assay: Induction of cell morphological changes in human LN229 cells assessed as random membrane blebbing at 10 uM incubated for 24 to 48 hrs by phase contrast microscopy; format: functional, cell-based; in short: as §2
PC-3 [12] = assay: Induction of cell morphological changes in human PC3 cells assessed as random membrane blebbing at 10 uM incubated for 24 to 48 hrs by phase contrast microscopy; format: functional, cell-based; in short: as §2
PC-3 [13] = assay: Induction of apoptosis in human PC3 cells assessed as increase in caspase-3/7 activation at 10 uM incubated for 48 hrs by luminometric caspase-glo 3/7 assay; format: functional, cell-based
In short: (§5)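 Cells in RPMI or DMEM with 10% heat-inactivated FBS and penicillin/streptomycin, 37 °C, 5% CO2, treated with 10 µM compound for 48 h. Caspase-3 and caspase-7 activity read by luminescent Caspase-Glo 3/7 assay, reported as fold induction over untreated cells; mean ± SD of three independent experiments, each in triplicate.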

PC-3 [14] = assay: Cell cycle arrest in human PC3 cells assessed as cell accumulation at G2/M phase at 10 uM incubated for 48 hrs by propidium iodide staining based flow cytometry analysis relative to control; format: functional
SW-620 = assay: Antiproliferative activity against human SW620 cells assessed as reduction in cell viability at 10 uM incubated for 48 hrs by cell titer-glo assay; format: functional, cell-based; in short: as §1
DNA [15] = assay: Induction of DNA damage in human Z138 cells assessed as gammaH2AX phosphorylation at Ser139 residue at 10 uM incubated for 4 hrs by Flow cytometry analysis; format: cell-based
In short: (§6)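 Z-138 and LN229 cells treated 4 h with 10 µM compound or 1 µM doxorubicin. Fixed in 3.7% formaldehyde on ice, permeabilized with 0.2% Triton X, stained with rabbit anti-pS139 H2A.X (1:400) and Alexa 555 secondary, then analysed by flow cytometry. Fold γH2AX fluorescence versus untreated; mean ± SD of three experiments.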

PC-3 [16] = assay: Induction of cell morphological changes in human PC3 cells assessed as cell shrinkage at 10 uM incubated for 24 to 48 hrs by phase contrast microscopy; format: functional, cell-based; in short: as §2
PC-3 [17] = assay: Cell cycle arrest in human PC3 cells assessed as cell accumulation at sub-G1 phase at 10 uM incubated for 48 hrs by propidium iodide staining based flow cytometry analysis relative to control; format: functional
Homo sapiens [18] = species: Homo sapiens; assay: Induction of apoptosis in human JMV2 cells assessed as increase in caspase-3/7 activation at 10 uM incubated for 48 hrs by luminometric caspase-glo 3/7 assay; format: functional, cell-based; in short: as §5
LN-229 [19] = assay: Induction of cellular senescence in human LN229 cells assessed as flattened cells at 10 uM incubated for 24 hrs by phase contrast microscopy; format: functional, cell-based; in short: as §4
PC-3 [20] = assay: Induction of cellular senescence in human PC3 cells assessed as wider cells at 10 uM incubated for 24 hrs by phase contrast microscopy; format: functional, cell-based; in short: as §4
LN-229 [21] = assay: Induction of cellular senescence in human LN229 cells assessed as increase in nuclear size at 10 uM incubated for 24 hrs by phase contrast microscopy; format: functional, cell-based; in short: as §4
SW480 = assay: Induction of apoptosis in human SW480 cells assessed as increase in caspase-3/7 activation at 10 uM incubated for 48 hrs by luminometric caspase-glo 3/7 assay; format: functional, cell-based; in short: as §5
JeKo-1 = assay: Induction of apoptosis in human JeKo1 cells assessed as increase in caspase-3/7 activation at 10 uM incubated for 48 hrs by luminometric caspase-glo 3/7 assay; format: functional, cell-based; in short: as §5
Homo sapiens [22] = species: Homo sapiens; assay: Antiproliferative activity against human SKMG3 cells assessed as reduction in cell viability at 10 uM incubated for 48 hrs by cell titer-glo assay; format: functional, cell-based; in short: as §1
DNA [23] = assay: Induction of DNA damage in human LN229 cells assessed as gammaH2AX phosphorylation at Ser139 residue at 10 uM incubated for 4 hrs by Flow cytometry analysis; format: cell-based; in short: as §6
PC-3 [24] = assay: Antiproliferative activity against human PC3 cells assessed as reduction in cell viability at 10 uM incubated for 48 hrs in presence of Fe3+ ion by MTT assay; format: functional, cell-based; in short: as §3

Row | SMILES | Activity (PC-3 [1]) | Activity (PC-3 [2]) [%] | Activity (LN-229 [3]) | Activity (LN-229 [4]) | Activity (LN-229 [5]) | Activity (Homo sapiens [6]) | Activity (LN-229 [7]) | Activity (LN-229 [8]) | Activity (LN-229 [9]) | Activity (Homo sapiens [10]) | Activity (LN-229 [11]) | Activity (PC-3 [12]) | Activity (PC-3 [13]) | Activity (PC-3 [14]) [%] | Activity (SW-620) | Activity (DNA [15]) | Activity (PC-3 [16]) | Activity (PC-3 [17]) [%] | Activity (Homo sapiens [18]) | Activity (LN-229 [19]) | also measured
1 | CN(CCNCc1ccccn1)CCNCc1ccccn1 | Active | 12.63 | Dose-dependent effect | Active | Active | Active | inactive | Active | Active | Active | Active | Active | Active | 16 | Active | inactive | Active | 19.6 | Active | Active | Activity (PC-3 [20]): Active; Activity (LN-229 [21]): Active; Activity (SW480): Active; Activity (JeKo-1): Active; Activity (Homo sapiens [22]): Active; Activity (DNA [23]): inactive; Activity (PC-3 [24]): Active
2 | c1ccc(CNCCN(CCNCc2ccccn2)Cc2ccc3ccccc3c2)nc1 | Active | 11.68 | Dose-dependent effect | Active | Active | Active | inactive | Active | Active | Active | Active | Active | Active | 14.1 | Active | inactive | Active | 4.8 | Active | Active | Activity (PC-3 [20]): Active; Activity (LN-229 [21]): Active; Activity (SW480): Active; Activity (JeKo-1): Active; Activity (Homo sapiens [22]): Active; Activity (DNA [23]): inactive; Activity (PC-3 [24]): Active
